pIC50: −log10 of the molar value. Activity calls are given as the source filed them. The calls are words filed in the database; no cut-off is given here.
Tests used:
[1] = Cytotoxicity against human HepG2 cells assessed as cell viability at 25 uM after 72 hrs by MTT assay relative to control; assay type: cell-based; conditions: read-out: Activity
In short: (§1)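 Cells grown in DMEM with 10% FBS at 37 °C, 5% CO₂; seeded 2 x 10³ cells/well, adhered 24 h, then exposed 72 h. MTT: 1 mg/mL for 3 h, formazan in DMSO, absorbance 595 nm. NRU: neutral red 25 µg/mL in serum-free medium for 3 h, desorbed in ethanol:acetic acid:water. Viability as % of untreated control; mean ± SEM of three to five independent experiments in triplicate.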

[2] = Cytotoxicity against human HepG2 cells assessed as cell viability at 100 uM after 72 hrs by MTT assay relative to control; assay type: cell-based; conditions: read-out: Activity; in short: as §1
[3] = Cytotoxicity against human HepG2 cells assessed as cell viability at 500 uM after 72 hrs by MTT assay relative to control; assay type: cell-based; conditions: read-out: Activity; in short: as §1
[4] = Cytotoxicity against human HepG2 cells assessed as cell viability at 1000 uM after 72 hrs by MTT assay relative to control; assay type: cell-based; conditions: read-out: Activity; in short: as §1
[5] = Cytotoxicity against human HepG2 cells assessed as cell viability at 250 uM after 72 hrs by neutral red uptake-based assay relative to control; conditions: read-out: Activity; in short: as §1
[6] = Cytotoxicity against African green monkey Vero cells assessed as cell viability at 250 uM after 72 hrs by MTT assay relative to control; assay type: cell-based; conditions: chlorocebus sabaeus, read-out: Activity; in short: as §1
[7] = Cytotoxicity against African green monkey Vero cells assessed as cell viability at 100 uM after 72 hrs by neutral red uptake-based assay relative to control; conditions: chlorocebus sabaeus, read-out: Activity; in short: as §1
[8] = Cytotoxicity against African green monkey Vero cells assessed as cell viability at 1000 uM after 72 hrs by neutral red uptake-based assay relative to control; conditions: chlorocebus sabaeus, read-out: Activity; in short: as §1
[9] = Cytotoxicity against human HaCaT cells assessed as cell viability at 25 uM after 72 hrs by MTT assay relative to control; assay type: cell-based; conditions: read-out: Activity; in short: as §1
[10] = Cytotoxicity against human HaCaT cells assessed as cell viability at 50 uM after 72 hrs by MTT assay relative to control; assay type: cell-based; conditions: read-out: Activity; in short: as §1
[11] = Cytotoxicity against human HaCaT cells assessed as cell viability at 250 uM after 72 hrs by neutral red uptake-based assay relative to control; conditions: read-out: Activity; in short: as §1
[12] = Cytotoxicity against human HaCaT cells assessed as cell viability at 1000 uM after 72 hrs by neutral red uptake-based assay relative to control; conditions: read-out: Activity; in short: as §1
[13] = Cytotoxicity against mouse RAW264.7 cells assessed as cell viability at 100 uM after 72 hrs by MTT assay relative to control; assay type: cell-based; conditions: read-out: Activity
In short: (§2)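 Cells kept in DMEM with 10% heat-inactivated FBS, 1% penicillin-streptomycin and 0.1% fungizone at 37 °C, 5% CO₂. U-87 MG seeded at 2 x 10^3 cells/well, RAW 264.7 at 5 x 10^2, adhered 24 h, then exposed 72 h. MTT: 1 mg/mL for 3 h, formazan in DMSO, A595. NRU: 25 μg/mL dye, 3 h, ethanol:acetic acid:water desorb. Untreated wells = 100%; three to five independent experiments in triplicate.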

[14] = Cytotoxicity against mouse RAW264.7 cells assessed as cell viability at 500 uM after 72 hrs by neutral red uptake-based assay relative to control; conditions: read-out: Activity; in short: as §2
[15] = Cytotoxicity against human U87MG cells assessed as cell viability at 250 uM after 72 hrs by MTT assay relative to control; assay type: cell-based, U-87MG ATCC; conditions: read-out: Activity; in short: as §2
[16] = Cytotoxicity against human U87MG cells assessed as cell viability at 25 uM after 72 hrs by neutral red uptake-based assay relative to control; set-up: species or system U-87MG ATCC; conditions: read-out: Activity; in short: as §2
Cytochrome P450 1A2 = molecular target: T1, Cytochrome P450 1A2 (Homo sapiens, UniProt P05177); assay: Inhibition of CYP1A2 in human liver microsomes by HPLC-MS/MS analysis; assay type: ADME
T1 sequence (P05177 whole entry): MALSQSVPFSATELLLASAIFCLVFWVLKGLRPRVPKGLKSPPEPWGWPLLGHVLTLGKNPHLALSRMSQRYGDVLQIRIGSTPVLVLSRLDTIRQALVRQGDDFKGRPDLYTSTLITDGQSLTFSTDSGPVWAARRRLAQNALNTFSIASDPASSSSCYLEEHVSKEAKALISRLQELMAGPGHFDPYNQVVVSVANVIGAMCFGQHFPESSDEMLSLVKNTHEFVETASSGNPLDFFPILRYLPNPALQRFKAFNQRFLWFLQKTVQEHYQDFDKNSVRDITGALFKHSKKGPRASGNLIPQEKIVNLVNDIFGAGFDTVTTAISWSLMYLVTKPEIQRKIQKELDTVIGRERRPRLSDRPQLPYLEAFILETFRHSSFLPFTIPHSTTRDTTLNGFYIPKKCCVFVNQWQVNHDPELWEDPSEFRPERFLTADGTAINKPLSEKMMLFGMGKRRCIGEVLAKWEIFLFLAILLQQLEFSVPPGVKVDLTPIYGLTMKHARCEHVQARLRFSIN

Cytochrome P450 2C19 = Cytochrome P450 2C19 (Homo sapiens, UniProt P33261); assay: Inhibition of CYP2C19 in human liver microsomes by HPLC-MS/MS analysis; assay type: ADME
[17] = Intrinsic clearance in human liver S9 fraction at 2 uM up to 30 mins in presence of NADPH by HPLC-MS/MS analysis; assay type: ADME, subcellular; conditions: read-out: CLH
[18] = Elimination rate constant in CF1 mouse at 50 mg/kg, ip by non-compartmental analysis; assay type: ADME, organism-based; conditions: in vivo
[19] = AUMCt in CF1 mouse at 50 mg/kg, ip by non-compartmental analysis; assay type: ADME, organism-based; conditions: in vivo
In short: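 Male CF1 mice, single ip 50 mg/kg in 0.9% saline, 3 animals per time point sampled 0.03–2 h; heparinized blood. AUMC0→t computed by trapezoidal rule to last point (2 h); non-compartmental analysis.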

[20] = MRT in CF1 mouse at 50 mg/kg, ip by non-compartmental analysis; assay type: ADME, organism-based; conditions: in vivo
U-87 MG [21] = assay: Anti-angiogenic activity in tumor of human U87MG cells xenografted in nude BALB/c mouse assessed as reduction in number of blood vessels at 50 mg/kg, ip administered for 14 days by hematoxylin and eosin-staining based light microscopy; assay type: functional, organism-based; conditions: U-87MG ATCC
In short: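 U-87 MG flank xenografts (5 x 10⁵ cells) in male nude mice; ip treatment daily from about 50 mm³ for 14 days, with temozolomide at 50 mg/kg/day in the co-treatment arm. Vessel density counted on HE-stained 3 µm sections by hot-spot method, mean of four fields per tumor at x200, avoiding gross haemorrhage. One-way ANOVA/Dunnett.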

U-87 MG [22] = assay: In-vivo inhibition of cell proliferation in human U87MG cells xenografted in BALB/c nude mouse at 50 mg/kg, ip after 14 days by Ki-67b-staining based assay; assay type: functional, organism-based; conditions: U-87MG ATCC
In short: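 Male BALB/c nude mice implanted subcutaneously with 5 x 10⁵ U-87 MG cells in the right flank. Treated IP at 50 mg/kg/day for 14 days, with saline controls, starting once tumors reached about 50 mm³. Tumors fixed in formaldehyde and cut at 3 µm. Citrate pH 6 antigen retrieval.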

Cytochrome P450 2E1 = Cytochrome P450 2E1 (Homo sapiens, UniProt P05181); assay: Inhibition of CYP2E1 in human liver microsomes by HPLC-MS/MS analysis; assay type: ADME
[23] = Toxicity in nude BALB/c mouse xenografted with human U87MG cells assessed as reduction in body weight at 50 mg/kg, […] co-treated with temozolamide; assay type: organism-based; conditions: in vivo, ip, 120 h

Cytochrome P450 2C19, sequence (P33261 whole entry): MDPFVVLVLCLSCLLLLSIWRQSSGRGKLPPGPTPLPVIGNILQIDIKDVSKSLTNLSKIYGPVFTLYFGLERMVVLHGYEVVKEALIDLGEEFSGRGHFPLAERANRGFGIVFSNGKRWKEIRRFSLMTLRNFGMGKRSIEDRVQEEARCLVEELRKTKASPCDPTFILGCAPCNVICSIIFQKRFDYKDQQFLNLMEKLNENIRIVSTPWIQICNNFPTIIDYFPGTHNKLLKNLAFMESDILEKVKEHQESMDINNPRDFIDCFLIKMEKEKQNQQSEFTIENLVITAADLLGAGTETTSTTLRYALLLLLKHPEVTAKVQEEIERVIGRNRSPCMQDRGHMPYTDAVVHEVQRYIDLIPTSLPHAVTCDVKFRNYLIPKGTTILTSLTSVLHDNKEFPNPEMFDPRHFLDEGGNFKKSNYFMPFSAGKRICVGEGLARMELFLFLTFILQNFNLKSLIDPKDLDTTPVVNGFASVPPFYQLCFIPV
Cytochrome P450 2E1, sequence (P05181 whole entry): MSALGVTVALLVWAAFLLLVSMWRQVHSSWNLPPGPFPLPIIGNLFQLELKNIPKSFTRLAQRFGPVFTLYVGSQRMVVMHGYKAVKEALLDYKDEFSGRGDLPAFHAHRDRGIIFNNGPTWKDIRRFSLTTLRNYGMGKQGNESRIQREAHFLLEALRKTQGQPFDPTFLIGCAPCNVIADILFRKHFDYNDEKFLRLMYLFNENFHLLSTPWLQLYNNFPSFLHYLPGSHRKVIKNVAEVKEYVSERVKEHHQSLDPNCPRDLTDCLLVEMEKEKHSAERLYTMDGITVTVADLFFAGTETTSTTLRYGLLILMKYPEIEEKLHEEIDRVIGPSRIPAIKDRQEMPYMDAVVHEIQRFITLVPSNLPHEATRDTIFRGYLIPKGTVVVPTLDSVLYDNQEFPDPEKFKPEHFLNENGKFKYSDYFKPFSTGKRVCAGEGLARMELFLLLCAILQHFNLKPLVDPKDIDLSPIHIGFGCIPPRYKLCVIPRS

pIC50 (Cytochrome P450 1A2): < 4.00
pIC50 (Cytochrome P450 2C19): < 4.00
CLint scaled at 2 µM [17]: 13 mL/min/kg
k el [18]: 0.000383 s⁻¹
AUMCt [19]: 6.3 µg·h²/mL
MRT [20]: 24 min
pIC50 (Cytochrome P450 2E1): < 4.00
SMILES: O=c1[nH]c(CNC(CO)CO)c(I)c(=O)[nH]1
viability at 72 h, 25 µM [1]: 103%
viability at 72 h, 100 µM [2]: 100%
viability at 72 h, 500 µM [3]: 94%
viability at 72 h, 1000 µM [4]: 82%
viability at 72 h, 250 µM [5]: 98%
viability at 72 h, 250 µM [6]: 95%
viability at 72 h, 100 µM [7]: 108%
viability at 72 h, 1000 µM [8]: 72%
viability at 72 h, 25 µM [9]: 105%
viability at 72 h, 50 µM [10]: 95%
viability at 72 h, 250 µM [11]: 100%
viability at 72 h, 1000 µM [12]: 75%
viability at 72 h, 100 µM [13]: 99%
viability at 72 h, 500 µM [14]: 82%
viability at 72 h, 250 µM [15]: 97%
viability at 72 h, 25 µM [16]: 99%
Activity (U-87 MG [21]): Active
inhibition (U-87 MG [22]): inactive
Activity [23]: Non-Toxic

From ChEMBL document CHEMBL4422632, “Design of Novel Inhibitors of Human Thymidine Phosphorylase: Synthesis, Enzyme Inhibition, in Vitro Toxicity, and Impact on Human Glioblastoma Cancer” (J Med Chem, 2019)
